Assay results from ChEMBL document CHEMBL4145581, “Piperidine Alkaloids with Diverse Skeletons from Anacyclus pyrethrum” (J Nat Prod, 2018).

target: T1, Menin (Homo sapiens) (UniProt O00255); assay: Inhibition of FITC-labelled MLL1 binding to menin (unknown origin) at 20 uM after 120 mins by fluorescence polarization method relative to control
T1 sequence (whole entry): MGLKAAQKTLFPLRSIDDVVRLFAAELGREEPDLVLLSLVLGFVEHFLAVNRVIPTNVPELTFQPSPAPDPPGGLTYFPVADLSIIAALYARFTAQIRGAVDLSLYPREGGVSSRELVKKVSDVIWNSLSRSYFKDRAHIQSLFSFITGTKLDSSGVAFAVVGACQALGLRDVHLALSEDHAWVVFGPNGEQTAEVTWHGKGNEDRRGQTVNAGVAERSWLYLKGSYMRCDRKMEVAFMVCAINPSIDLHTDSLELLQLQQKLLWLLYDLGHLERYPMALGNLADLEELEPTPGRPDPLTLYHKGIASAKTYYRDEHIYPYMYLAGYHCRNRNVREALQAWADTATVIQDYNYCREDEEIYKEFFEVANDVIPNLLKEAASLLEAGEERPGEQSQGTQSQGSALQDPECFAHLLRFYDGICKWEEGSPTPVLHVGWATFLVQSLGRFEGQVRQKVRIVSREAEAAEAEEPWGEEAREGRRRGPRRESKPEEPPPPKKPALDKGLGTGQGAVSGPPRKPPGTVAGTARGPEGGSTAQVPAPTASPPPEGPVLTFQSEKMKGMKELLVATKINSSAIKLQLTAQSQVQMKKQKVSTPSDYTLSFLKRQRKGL
Summary of the method: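 Menin–MLL1 protein–protein interaction inhibition assay with fluorescence polarization read-out on a plate reader. MI-2-2 served as the positive control.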

| inhibition [%] | SMILES |
| --- | --- |
| < 50 | CC1(C)CC2=NC(C)(C)C3=NC(C)(C)CC3(O)C2=N1 (stereo not drawn) |
| < 50 | CC1=CC(=O)NC(C)(C)C1 |
| < 50 | CC(=O)NC(C)(C)[C@H]1C(=O)C2=CC(C)(C)NC(C)=C2C(=O)[C@@H]1C |
| < 50 | CC1=C2NC(C)(C)CC2=NC(C)(C)C1=O |
| < 50 | CC1=C2C3=C(C)C(=O)C(C)(C)N=C3C[C@@]2(C)CC(C)(C)N1 |
| < 50 | CC(=O)NC(C)(C)C[C@@]1(O)C(=O)C2=C(C)NC(C)(C)C(=O)C2(C)[C@H]1O (stereo partly drawn) |
| < 50 | CC1(C)CC(C2OC2(C)C)=CC(=O)N1 (stereo not drawn) |
| < 50 | CC(=O)NC(C)(C)C1C=C2CC(C)(C)NC(C)=C2C(=O)C1C (stereo not drawn) |
| < 50 | CC1=CC(C)(C)NC1=O |
| < 50 | CC1=C2C(=O)C3=CC(C)(C)N=C4CC(C)(C)C[C@@]2(CC(C)(C)N1)[C@]34O |
| < 50 | CC(=O)NC(C)(C)CC1=C[C@@]2(C)C(=O)C(C)(C)NC(C)=C2C1=O |
| < 50 | CC(=O)NC(C)(C)[C@H]1C(=O)C2=CC(C)(C)NC(C)=C2C(=O)[C@@H]1C=C(C)C |
| < 50 | CC1(C)CC2=NC(C)(C)C(=O)C(C(C)(C)O)=C2N1 |
